In ChEMBL document CHEMBL1136915 (Bioorg Med Chem Lett, 2009):

Columns and labels:
[1] = molecular target: T1, Prostaglandin G/H synthase 1 (Ovis aries, UniProt P05979); assay: Inhibition of ovine COX1 by enzyme immunoassay
T1 sequence (P05979 whole entry): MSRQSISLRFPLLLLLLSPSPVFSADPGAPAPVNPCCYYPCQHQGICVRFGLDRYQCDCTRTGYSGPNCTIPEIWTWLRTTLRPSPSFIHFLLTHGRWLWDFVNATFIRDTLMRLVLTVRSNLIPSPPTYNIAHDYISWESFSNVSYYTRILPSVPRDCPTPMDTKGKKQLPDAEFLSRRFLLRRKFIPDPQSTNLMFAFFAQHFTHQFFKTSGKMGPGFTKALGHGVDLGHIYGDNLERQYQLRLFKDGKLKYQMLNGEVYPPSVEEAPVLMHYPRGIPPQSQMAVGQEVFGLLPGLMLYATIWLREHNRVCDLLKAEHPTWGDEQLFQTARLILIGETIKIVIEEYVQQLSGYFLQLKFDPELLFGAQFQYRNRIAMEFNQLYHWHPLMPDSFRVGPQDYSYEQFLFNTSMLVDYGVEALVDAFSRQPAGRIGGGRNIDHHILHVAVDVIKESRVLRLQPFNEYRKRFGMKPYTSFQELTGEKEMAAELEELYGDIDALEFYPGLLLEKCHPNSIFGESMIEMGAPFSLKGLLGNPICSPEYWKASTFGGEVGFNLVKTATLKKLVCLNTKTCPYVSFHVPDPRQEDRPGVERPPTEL
Outline: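 COX inhibition was measured in vitro with an enzyme immunoassay kit. COX-2 selectivity index = COX-1 IC50/COX-2 IC50.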

[2] = molecular target: T2, Prostaglandin G/H synthase 2 (Homo sapiens, UniProt P35354); assay: Inhibition of human COX2 by enzyme immunoassay
T2 sequence (P35354 whole entry): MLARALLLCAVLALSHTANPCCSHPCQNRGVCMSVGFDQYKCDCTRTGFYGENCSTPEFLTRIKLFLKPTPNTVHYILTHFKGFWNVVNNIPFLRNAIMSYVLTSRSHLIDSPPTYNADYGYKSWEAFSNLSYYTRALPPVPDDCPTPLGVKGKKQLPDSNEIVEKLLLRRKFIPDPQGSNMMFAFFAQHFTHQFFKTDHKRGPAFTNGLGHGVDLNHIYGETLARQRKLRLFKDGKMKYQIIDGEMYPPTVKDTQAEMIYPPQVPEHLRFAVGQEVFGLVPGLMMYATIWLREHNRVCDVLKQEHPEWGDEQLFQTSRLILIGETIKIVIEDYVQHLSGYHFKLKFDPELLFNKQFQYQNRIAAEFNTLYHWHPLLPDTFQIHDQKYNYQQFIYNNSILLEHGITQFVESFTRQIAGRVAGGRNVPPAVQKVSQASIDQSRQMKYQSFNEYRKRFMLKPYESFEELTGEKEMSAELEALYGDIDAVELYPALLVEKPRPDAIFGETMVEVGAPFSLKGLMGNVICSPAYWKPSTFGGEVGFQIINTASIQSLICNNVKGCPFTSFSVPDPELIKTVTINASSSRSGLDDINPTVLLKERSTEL
Outline: (§1)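 COX inhibition was measured in vitro with an enzyme immunoassay kit. IC50 is the mean of two determinations, with deviation from the mean <10%. COX-2 selectivity index = COX-1 IC50/COX-2 IC50.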

[3] = Selectivity ratio of IC50 for ovine COX1 to IC50 for human COX2; outline: as §1
Rattus norvegicus [4] = assay: Antiinflammatory activity against carrageenan-induced rat inflammation model assessed as inhibition of paw edema at 327 umol/kg, po after 3 hrs; format: functional
Outline: (§2)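 Test compound was given orally to rats at the stated dose (µmol/kg), followed by carrageenan-induced paw edema.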

[5] = Nitric oxide release in phosphate buffer at pH 7.4 incubated at 37 degC after 1.5 hrs; parameters: concentration or dose not given beside the values; details: pH 7.4, 1.5 h
Serum = assay: Nitric oxide release in rat serum containing phosphate buffer at pH 7.4 incubated at 37 degC after 1.5 hrs; details: pH 7.4, 1.5 h
Rattus norvegicus [6] = assay: Antiinflammatory activity against carrageenan-induced rat inflammation model assessed as inhibition of paw edema at 357 umol/kg, po after 3 hrs; format: functional; outline: as §2
Rattus norvegicus [7] = assay: Antiinflammatory activity against carrageenan-induced rat inflammation model assessed as inhibition of paw edema at 11.7 umol/kg, po after 3 hrs; format: functional; outline: as §2
[8] = Nitric oxide release in phosphate buffer containing 5 mM L-cysteine at pH 7.4 incubated at 37 degC after 1.5 hrs; details: pH 7.4, 1.5 h
Rattus norvegicus [9] = assay: Antiinflammatory activity against carrageenan-induced rat inflammation model assessed as inhibition of paw edema at 714 umol/kg, po after 3 hrs; format: functional; outline: as §2

Row | SMILES | IC50 [1] [µM] | IC50 [2] [µM] | Ratio IC50 [3] | Activity [5] [%] | Activity (Serum) [%] | Activity [8] [%] | inhibition in vivo at 327 µmol/kg (Rattus norvegicus [4]) [%] | inhibition in vivo at 357 µmol/kg (Rattus norvegicus [6]) [%] | inhibition in vivo at 11.7 µmol/kg (Rattus norvegicus [7]) [%] | inhibition in vivo at 714 µmol/kg (Rattus norvegicus [9]) [%]
1 | CC(=O)OCO/N=[N+](\[O-])N1CCC[C@H]1COC(=O)C(C)c1ccc(CC(C)C)cc1 (stereo partly drawn) | > 100 | 6.4 | > 15 | 4.4 | 79.5 |  | 57.1 |  |  | 
2 | CC(C)Cc1ccc(C(C)C(=O)O)cc1 (stereo not drawn) [IBUPROFEN] |  |  |  |  |  |  | 50 |  |  | 
3 | COc1ccc2c(c1)c(CC(=O)O)c(C)n2C(=O)c1ccc(Cl)cc1 [INDOMETHACIN] |  |  |  |  |  |  |  |  | 50 | 
4 | CC(=O)Oc1ccccc1C(=O)O [ASPIRIN] |  |  |  |  |  |  |  |  |  | 50
5 | O=[N+]([O-])OCC(CO[N+](=O)[O-])O[N+](=O)[O-] [NITROGLYCERIN] |  |  |  | 2.8 |  | 10.1 |  |  |  | 

More lines, main results first:

Row | IC50 [1] [µM] | IC50 [2] [µM] | Ratio IC50 [3] | Activity [5] [%] | Activity (Serum) [%] | Activity [8] [%] | SMILES | inhibition in vivo at 327 µmol/kg (Rattus norvegicus [4]) [%] | inhibition in vivo at 357 µmol/kg (Rattus norvegicus [6]) [%] | inhibition in vivo at 11.7 µmol/kg (Rattus norvegicus [7]) [%] | inhibition in vivo at 714 µmol/kg (Rattus norvegicus [9]) [%]
6 | > 100 | 2.2 | > 45 | 7.4 | 50.6 |  | CC(=O)OCO/N=[N+](\[O-])N1CCC[C@H]1COC(=O)c1ccccc1OC(C)=O |  | 23.7 |  | 
7 | > 100 | 0.6 | > 166 | 3.8 |  | 7.4 | COc1ccc2c(c1)c(CC(=O)OC(CO[N+](=O)[O-])CO[N+](=O)[O-])c(C)n2C(=O)c1ccc(Cl)cc1 |  |  | 42.2 | 
8 |  |  |  | 84.5 | 84.8 |  | [Na+].[O-]/N=[N+](\[O-])N1CCC[C@H]1CO |  |  |  | 
9 | > 100 | 9.3 | > 10 | 7.9 | 80.7 |  | COc1ccc2c(c1)c(CC(=O)OC[C@@H]1CCCN1/[N+]([O-])=N/OCOC(C)=O)c(C)n2C(=O)c1ccc(Cl)cc1 |  |  | 53.6 | 
10 | > 100 | 1.7 | > 58 | 3.4 |  | 6.8 | CC(C)Cc1ccc(C(C)C(=O)OC(CO[N+](=O)[O-])CO[N+](=O)[O-])cc1 (stereo not drawn) | 59.1 |  |  | 
11 | > 100 | 7.7 | > 13 | 3.6 |  | 7.8 | CC(=O)Oc1ccccc1C(=O)OC(CO[N+](=O)[O-])CO[N+](=O)[O-] |  | 30.5 |  | 
